Laboratory results published in ChEMBL document CHEMBL3045340, “Synthesis and antifungal activity of novel bisdithiocarbamate derivatives of carbohydrates against Fusarium oxysporum f. sp. lini” (2000).
Activity calls are given as the source filed them. The calls are words filed in the database; no cut-off is given here.

Tests used:
[1] = tested on: Fusarium oxysporum f. sp. lini; assay: Induction of morphological alterations in Fusarium oxysporum f. sp. lini; type: functional, organism-based
In short: (§1)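 Fayret liquid medium with compound in DMF at 0.58 mM dithiocarbamoyl equivalent, inoculated with glass-wool-filtered spores (hemocytometer count) from 10-day-old MEA culture to 104 spores mL-1; shaken at 90 tpm, 20 °C, 12 h photoperiod, 7 days; spore germination and hyphal morphology of treated versus untreated fungus examined by light microscopy.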

[2] = tested on: Fusarium oxysporum f. sp. lini; assay: Induction of delay in spore germination of Fusarium oxysporum f. sp. lini; type: functional, organism-based; in short: as §1
[3] = tested on: Fusarium oxysporum f. sp. lini; assay: Antifungal activity against Fusarium oxysporum f. sp. lini assessed as inhibition of radial fungal growth at 0.58 mM after 6 days; type: functional; details: 144 h, read-out: GI
In short: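 Mycelial plug (6 mm) cut from margin of 4-day-old MEA culture placed on MEA plates containing compound (DMF vehicle, ≤1% v/v final) at 0.58 mM dithiocarbamoyl equivalent; 20 °C, 12 h photoperiod; colony diameter read daily over 6 days; percent growth inhibition versus untreated culture; three replicates per treatment, two runs; two-sample t-test, P 0.01.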

[4] = tested on: Fusarium oxysporum f. sp. lini; assay: Inhibition of spore germination of Fusarium oxysporum f. sp. lini; type: functional, organism-based
In short: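 Liquid Fayret medium held N,N-dimethylformamide solutions at 0.58 mM equivalent of dithiocarbamoyl group. Spores were washed from a 10-day MEA culture, glass-wool filtered, counted by hemocytometer and seeded at 10^4 spores mL-1. Tubes were shaken at 90 tpm at 20 °C under a 12 h photoperiod for 7 days. Germination timing and hyphal morphology were assessed by light microscopy against untreated controls.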

[5] = tested on: Fusarium oxysporum f. sp. lini; assay: Antifungal activity against Fusarium oxysporum f. sp. lini assessed as inhibition of radial fungal growth at 100 ppm after 6 days; type: functional
In short: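 Radial growth on malt extract agar. Compounds dissolved in N,N-dimethylformamide (final ≤1% v/v) were mixed into molten MEA at 50 °C, giving 0.58 mM equivalent of dithiocarbamoyl group. A 6 mm plug from the margin of a 4-day MEA culture was placed on each plate. Plates were held at 20 °C under a 12 h photoperiod, with colony diameter read daily for 6 days. Two runs, three replicates each; two-sample t-test against untreated cultures.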

Row | Compound | Activity [2] | inhibition of growth at 580 µM [3] [%] | also measured
1 | CCN(CC)C(=S)SCC(O)CSC(=S)N(CC)CC | Active | 30 | Activity [1]: Active
2 | CCCCCCCC(=O)OC(CSC(=S)N(CC)CC)CSC(=S)N(CC)CC |  | 7 | 
3 | CCCC(=O)OC(CSC(=S)N(CC)CC)CSC(=S)N(CC)CC |  | 12 | 
4 | CCN(CC)C(=S)SC[C@H](O)[C@H]1O[C@@H]2OC(C)(C)O[C@@H]2[C@H]1SC(=S)N(CC)CC | Active | 17 | 
5 | CCN(CC)C(=S)SCC(O)CO (racemic) |  | 10 | 
6 | CCN(CC)C(=S)S [DITIOCARB SODIUM] |  |  | inhibition [4]: Active; inhibition of growth at 100 ppm ([5]; 144 h, read-out: GI): 18%
7 | maneb |  |  | inhibition [4]: Active; growth inhibition (GI) [5]: 12%
8 | CCN(CC)C(=S)SCC(CSC(=S)N(CC)CC)OC(C)=O |  | 12 | 
9 | CCSC(=S)NCC(O)CNC(=S)SCC | Active | 27 | Activity [1]: Active
10 | CCN(CC)C(=S)SC[C@H]1OC(O)[C@H](O)[C@@H](SC(=S)N(CC)CC)[C@@H]1O (stereo not given in full) | Active | 18 | Activity [1]: Active
11 | CCN(CC)C(=S)SCC(=O)CSC(=S)N(CC)CC |  | 12 | 
